In the library only some 1.7% were active in any assay of this set; here they are far more common.
SKN-1 inh: blocks SKN-1 activity in C. elegans. inhibition, % at 21.8 µM. C. elegans VP596 Pgst-4::GFP/RFP ratio, acrylamide-induced, 24 h. hit rate 0.49% among 360,000;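 active = interference check ratio from 0.5 to 1.5 plus GFP to RFP signal ratio inhibition reaching or exceeding a fixed threshold, cut at about 30% in these data, passing the limit was not always enough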
eIF4H FP inh: inhibitors of RNA binding by human eIF4H | hit rate 0.94% among 290,000 | Q15056 | inhibition, % at 35 µM | eIF4H fluorescence polarization binding assay;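 also: calls also rest on retests at 20 µM and on dose response follow-up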
MT1-MMP act inh: blocks activation of human MT1-MMP; P50281; HT1080 RFP-PRO-GFP cells, GFP/RFP ratio fluorescence, overnight; percent of plate control window, DMSO zero; GFP/RFP ratio change, % at 20 µM; hit rate 0.061% among 360,000; AID 651647;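 active = GFP/RFP ratio change of at least 30% with cell ATP level not reduced by more than half and red fluorescence within 50% of control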
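Material – HT1080 RFP-PRO-GFP cells · Control set – DMSO wells and RFP-L50D-GFP cells · Incubation – overnight cell settling, then overnight compound exposure, 37 °C, 5% CO2 · Compound dosing – single-point 20 µM compound, 1% DMSO · Read-out – GFP/RFP fluorescence ratio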
PABP polyA inh: PABP-poly(A) binding inhibition; AID 2014; hit rate 1% among 290,000; PABP-poly(A) RNA binding, fluorescence polarization; inhibition, % at 35 µM; P11940;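 also: calls also rest on retests at 20 µM and on dose response follow-up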
Target sequence (P11940 whole entry, looked up): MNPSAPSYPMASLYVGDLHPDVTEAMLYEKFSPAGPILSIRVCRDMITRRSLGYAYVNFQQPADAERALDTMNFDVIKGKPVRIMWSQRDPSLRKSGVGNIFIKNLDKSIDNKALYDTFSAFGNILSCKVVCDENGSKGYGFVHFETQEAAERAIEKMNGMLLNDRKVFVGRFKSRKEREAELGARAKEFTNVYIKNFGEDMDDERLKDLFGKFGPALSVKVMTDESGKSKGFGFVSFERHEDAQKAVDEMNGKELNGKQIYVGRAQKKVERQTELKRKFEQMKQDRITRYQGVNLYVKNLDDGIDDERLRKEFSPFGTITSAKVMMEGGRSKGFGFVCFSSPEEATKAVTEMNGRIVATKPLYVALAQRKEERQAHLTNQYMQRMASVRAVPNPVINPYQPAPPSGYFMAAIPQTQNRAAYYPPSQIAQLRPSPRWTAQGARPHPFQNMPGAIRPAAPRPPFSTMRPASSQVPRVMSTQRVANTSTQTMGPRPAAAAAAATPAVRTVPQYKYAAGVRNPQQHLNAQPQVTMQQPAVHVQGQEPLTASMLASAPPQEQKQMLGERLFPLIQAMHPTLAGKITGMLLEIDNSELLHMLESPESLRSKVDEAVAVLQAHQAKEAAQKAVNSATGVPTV
PABP1 MLLE inh: blocks PAM2 peptide binding to the PABP1 MLLE domain. P11940. GST-MLLE / FITC-PAM2 fluorescence polarization. inhibition, % at 20 µM. hit rate 0.36% among 360,000; in the data active = inhibition above about 35%, passing the limit was not always enough
Of the large screens only hits and unclear results are named; the others gave an inactive call. Unless noted, no rule for the calls is given here.

O=C(/C=C/c1ccccc1)c1ccc(NC2=NCCCS2)cc1	none
COCc1cc(Sc2ccc(Cl)cc2Cl)nc(-c2ccccc2)n1	none
Cc1[nH]c2ccccc2c1N=Nc1ccccc1F	none
NC(=O)CC(NC(=O)Cc1ccc(Cl)cc1)c1ccc(NCCN2CCOCC2)c([N+](=O)[O-])c1 (stereo not given)	none
COc1ccc(C2C(C#N)=C(N)OC3=C2C(=O)CC(C)(C)C3)c([N+](=O)[O-])c1OC (stereo not given)	PABP1 MLLE inh 45
O=C(/C=C/c1ccc(Cl)cc1)Nc1nccs1	eIF4H FP inh active
O=C(CCNC(=O)c1ccc(Br)cc1)NCc1ccccn1	none (no result: eIF4H FP inh, PABP polyA inh)
c1csc(CSc2nc3ccccc3s2)c1	SKN-1 inh 78
COc1cc(OC)cc(N2CCN(S(=O)(=O)c3ccc(-n4cnnn4)cc3)CC2)c1	none
O=C(/C=C/c1cccs1)c1ccc(N2CCOCC2)cc1	SKN-1 inh 36.1
O=S(=O)(NC(=S)NC1CCCCC1)c1cccs1	PABP1 MLLE inh 52
COc1ccc(OC)c(NC(=O)CSC2=NCCS2)c1	PABP1 MLLE inh 39.6
Cc1ccc(C)c(C(=O)CCC(=O)NCc2ccc(Cl)cc2)c1	none
Oc1ccc(/C=N/Nc2ccnc3cc(Cl)ccc23)c(O)c1O	eIF4H FP inh 67
CC(C)(C)c1nnc(NC(=S)Nc2ccccc2)s1	eIF4H FP inh inconclusive, PABP polyA inh inconclusive, PABP1 MLLE inh 43
Cc1cc(C(=O)NCc2ccc(C(=O)O)o2)c(C)o1	PABP polyA inh 29
COc1ccc(C)c2sc(=NC(=O)c3ccc(C(C)=O)cc3)n(C)c12	eIF4H FP inh 90, PABP polyA inh 57
O=C(O)c1ccc(N/N=C/c2ccc(-c3cc(Cl)ccc3Cl)o2)cc1	none
CCOC(=O)C1=NOC(COc2ccccc2C=O)C1 (stereo not given)	eIF4H FP inh 6.7, PABP polyA inh 67
COc1ccc(Br)cc1/C=c1\sc2nc(-c3ccco3)nn2c1=O	eIF4H FP inh 93.8, PABP polyA inh 87.1
N#C/C(=N/Nc1ccc([N+](=O)[O-])cc1)C(=N)N1CCCCC1	none
CC(=O)Nc1ccc(NC(=O)C(C)Oc2ccc(C)nc2[N+](=O)[O-])cc1 (stereo not given)	none (no result: eIF4H FP inh, PABP polyA inh)
CNC(=O)Cn1nc(C)c(S(=O)(=O)N2CCOCC2)c1C	none (no result: eIF4H FP inh, PABP polyA inh)
O=C1/C(=C/c2ccco2)SC(=S)N1C1CCS(=O)(=O)C1 (stereo not given)	PABP polyA inh active
O=C(N=Nc1c(O)[nH]c2ccccc12)c1ccc2c(c1)OCO2	eIF4H FP inh 8.5, PABP polyA inh 54
CC(C)(C)c1ccc(/C=C/C(=O)c2ccc(NC3=NCCCS3)cc2)cc1	none
N/C(=N\OC(=O)c1cc(Br)ccc1Cl)c1ccccn1	SKN-1 inh 47
Cc1c(C(=O)O)sc2nc(SCC(=O)Nc3ccc(S(=O)(=O)NCCCC(=O)O)cc3)[nH]c(=O)c12	eIF4H FP inh 1.1
CC(O)C(NC(=O)OCc1ccccc1)C(=O)OCc1ccccc1 (stereo not given)	none (no result: eIF4H FP inh, PABP polyA inh)
Cc1cccc(/C=C/C(=O)c2ccc(NC3=NCCCS3)cc2)c1	SKN-1 inh 60
COc1cc(C2Nc3cccc4cccc(c34)N2)ccc1OC(C)=O	eIF4H FP inh 105, MT1-MMP act inh 31, PABP polyA inh 88
O=C(CSc1nnc2c3ccccc3c3ccccc3c2n1)Nc1ccccc1	none (no result: SKN-1 inh, MT1-MMP act inh, PABP1 MLLE inh)
Cc1ccc(/C=C2\SC(=S)N(C3CCS(=O)(=O)C3)C2=O)cc1 (stereo not given)	none
CCCN(CC(=O)Nc1ccccc1OC)C(=O)c1cccc(S(=O)(=O)Nc2ccc(OC)cc2)c1	none (no result: eIF4H FP inh, PABP polyA inh)
O=S(=O)(NC(=S)c1ccccc1)c1ccc(Cl)cc1	none
S=C(Nc1ccccc1Cl)N(Cc1ccccc1)Cc1ccccn1	none
CN1/C(=C\C(=O)Nc2ccc(Br)cc2)C(C)(C)c2ccccc21	none
O=c1c2ccccc2oc2ccc(-c3ccc4[nH]ccc4c3)cc12	SKN-1 inh 62 (no result: eIF4H FP inh, PABP polyA inh)
O=C(NC1CCCCC1)C(Cc1ccccc1)NS(=O)(=O)c1cccs1 (stereo not given)	none

High-throughput results from PubChem.
